According to publication PMC11947739 (Alzheimer's & Dementia : Translational Research & Clinical …, 2025):

Experiments:
[1] = molecular target: human 5-HT2b receptor (Homo sapiens, UniProt P41595); assay: 5-HT2bR competitive radioligand binding, [125I]
[2] = tested on: neurology patients / AD patients; details: ref 1-8 of Supporting Data; cited from earlier work
[3] = tested on: h5-HT2b and m5-HT2b; assay: Gq activation and β-arrestin-1 recruitment, statements covering both species; type: cell-based, human and mouse; details: absence of an activator
Method in brief: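 Human and mouse 5-HT2b receptors were tested in cells. Serotonin-driven Gq activation and β-arrestin-1 recruitment were read across increasing test compound concentrations. The same read-outs were taken with vehicle and no activator to capture basal (inverse agonist) activity. Data are mean ± SEM of three to four independent experiments, each in duplicate or triplicate. EC50 and Emax were derived.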

Chain of human 5-HT2b receptor (P41595 whole entry): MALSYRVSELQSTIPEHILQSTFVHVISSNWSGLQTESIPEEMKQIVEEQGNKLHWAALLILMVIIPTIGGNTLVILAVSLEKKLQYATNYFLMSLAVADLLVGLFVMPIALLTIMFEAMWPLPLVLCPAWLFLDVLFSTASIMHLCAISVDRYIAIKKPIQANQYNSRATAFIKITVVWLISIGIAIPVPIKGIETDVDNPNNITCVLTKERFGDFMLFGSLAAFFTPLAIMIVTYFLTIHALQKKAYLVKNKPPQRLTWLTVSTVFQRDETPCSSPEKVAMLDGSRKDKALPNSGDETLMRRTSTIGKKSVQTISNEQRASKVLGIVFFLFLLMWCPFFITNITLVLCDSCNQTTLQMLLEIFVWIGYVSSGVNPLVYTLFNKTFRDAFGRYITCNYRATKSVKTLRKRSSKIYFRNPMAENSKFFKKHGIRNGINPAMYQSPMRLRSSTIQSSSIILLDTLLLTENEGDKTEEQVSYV

SMILES: Cc1cc(-c2ccccc2)nnc1NCCN1CCOCC1 [minaprine]
- IC50 [1]: 863 ± 8 nM
- Risk for cardiotoxicity, drowsiness, or weight gain [2]: low risk

SMILES: Cc1nc2n(c(=O)c1CCN1CCC(c3noc4cc(F)ccc34)CC1)CCCC2 [risperidone]
- Basal (constitutive) 5-HT2bR activity [3]: inhibited basal 5‐HT2bR
